Measured values taken from PubChem BioAssay AID588365 (Broad Institute, 2011).
The source made the active and inactive calls.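 Rule for the calls: active = compounds lowering cell ATP signal whose fitted half-maximal concentration is at most ten times the top tested dose; inconclusive = flat curve losing 30 to 70 percent, or poor fit; inactive = the rest.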

Test system: HeLa viability, CellTiter-Glo ATP luminescence, 24 h
Experiment: HeLa cell cytotoxicity, dose response, cytotoxicity control, CellTiter-Glo, 24 h, dry powder (AID 588365)
Settings: not given
Method in brief: (§1)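 Test system: human HeLa cell line, viability by cellular ATP. Medium: phenol-red-free DMEM, 10% FBS. Incubation: 24 h compound exposure, 37 °C, then 10 min reagent, RT. Technique: luminescence of cellular ATP with CellTiter-Glo reagent.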

Row | Compound | AC50
1 | O=c1c(O)cccc2cc(O)c(O)c(O)c12 | 16.1 µM
2 | O=C(O)CCNc1ccc(NCCC(=O)O)c2c1C(=O)c1ccccc1C2=O | 36.1 µM

Test system: not listed separately
Experiment: as above
Settings: HeLa viability, CellTiter-Glo ATP luminescence, 24 h; at 35 µM (top of the series)
Method in brief: as §1

Row | Compound | activity change, negative = cytotoxicity
3 | CC1(C)[C@@H](O[C@H]2O[C@H](C(=O)O)[C@@H](O)[C@H](O)[C@H]2O[C@@H]2O[C@H](C(=O)O)[C@@H](O)[C@H](O)[C@H]2O)CC[C@]2(C)[C@H]3C(=O)C=C4[C@@H]5C[C@@](C)(C(=O)O)CC[C@]5(C)CC[C@@]4(C)[C@]3(C)CC[C@@H]12 | -1.78% (inactive)
4 | O=C(O)CCCCCn1c(SCC(=O)c2ccc(O)c(O)c2)nc2ccsc2c1=O | -3.5% (inactive)
5 | O=C1CCCC(O)=C1N=Nc1ccc(C(=O)O)cc1 | -7.5% (inactive)
6 | CC1=NN(c2cccc(C(=O)O)c2)C(=O)/C1=C\C=C\c1ccco1 | -14.3% (inactive)
7 | CSc1ccc(/C=N/Nc2cccc(C(=O)O)c2)cc1 | -3.96% (inactive)
8 | Nc1c(/C=C2\C=CC(=O)C(O)=C2)c(=O)nc2sc(CC(=O)N3CCCCC3)nn12 | -8.24% (inactive)
9 | Clc1ccc(-c2nnc3sc(-c4ccc(Br)o4)nn23)cc1 | -0.723% (inactive)
10 | CCC(=O)Oc1ccc2c(c1)O/C(=C\c1ccco1)C2=O | -1.46% (inactive)
11 | CN(C)S(=O)(=O)c1cc(C(=O)NC2CCSc3ccccc32)ccc1Cl (stereo unspecified) | -9.03% (inactive)
12 | O=C1/C(=C/c2ccco2)Oc2c1ccc(O)c2CN1CCCCC1 | 4.06% (inactive)
13 | O=C(O)CC(C(=O)O)N1C(=O)/C(=C/C=C/c2ccco2)SC1=S (stereo unspecified) | 4.8% (inactive)
14 | O=C(O)C1Nc2c(O)cc(Cl)c([N+](=O)[O-])c2C2C=CCC12 (stereo unspecified) | -4.48% (inactive)
15 | COC(=O)c1ccccc1NC(=O)CCS(=O)(=O)c1ccc(Br)cc1 | -2.03% (inactive)
16 | Nc1c(C(=O)Nc2ccccc2F)sc2nc(Cc3ccccc3)cc(C(F)(F)F)c12 | 0.381% (inactive)
